Calls of active or inactive are those of the source. The rule behind the calls is not given here.
Experiments:
PC-3 = test: Cytotoxicity against human PC3 cells after 72 hrs by Alamar blue assay; type: functional, cell-based; conditions: PC-3, 72 h
Summary of the method: (§1)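 H1299, PC3, OECM1 and U87 cells exposed 72 h to six or seven drug concentrations. Alamar blue added for 6 h at 37 °C; absorbance read at 570 and 600 nm. IC50 obtained from dose-effect data by the median-effect principle.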

NCI-H1299 [1] = test: Cell cycle arrest in human H1299 cells assessed as accumulation at subG1 phase at 5 uM after 24 hrs by propidium iodide staining-based flow cytometry; conditions: NCI-H1299, 24 h
NCI-H1299 [2] = test: Cell cycle arrest in human H1299 cells assessed as accumulation at G1 phase at 2.5 uM after 24 hrs by propidium iodide staining-based flow cytometry; conditions: NCI-H1299, 24 h
NCI-H1299 [3] = test: Cell cycle arrest in human H1299 cells assessed as accumulation at G2/M phase at 2.5 uM after 24 hrs by propidium iodide staining-based flow cytometry; conditions: NCI-H1299, 24 h
MX1 [4] = test: Cytotoxicity against human MX1 cells after 72 hrs by SRB assay; type: functional, cell-based; conditions: MX1, 72 h
Summary of the method: (§2)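 MX-1 breast and HCT-116 colon carcinoma cells exposed 72 h to six or seven drug concentrations. Growth measured by SRB assay with microplate absorbance. IC50 obtained from dose-effect data by the median-effect principle.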

[5] = Cytotoxicity against human H1299 cells after 72 hrs by Alamar blue assay; type: functional, cell-based; conditions: NCI-H1299, 72 h; summary of the method: as §1
NCI-H1299 [6] = test: Cell cycle arrest in human H1299 cells assessed as accumulation at G2/M phase at 1.25 uM after 24 hrs by propidium iodide staining-based flow cytometry; conditions: NCI-H1299, 24 h
NCI-H1299 [7] = test: Cell cycle arrest in human H1299 cells assessed as accumulation at G1 phase at 5 uM after 24 hrs by propidium iodide staining-based flow cytometry; conditions: NCI-H1299, 24 h
NCI-H1299 [8] = test: Cell cycle arrest in human H1299 cells assessed as accumulation at G1 phase at 1.25 uM after 24 hrs by propidium iodide staining-based flow cytometry; conditions: NCI-H1299, 24 h
CCRF-CEM [9] = test: Cytotoxicity against vinblastine-resistant human CCRF-CEM cells after 72 hrs by XTT assay; type: functional, cell-based
Summary of the method: (§3)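 Leukemic CCRF-CEM and its Taxol- and vinblastine-resistant sublines exposed 72 h to six or seven drug concentrations. XTT with phenazine methosulfate added for 6 h at 37 °C; absorbance read at 450 and 630 nm. IC50 obtained from dose-effect data by the median-effect principle.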

[10] = Cytotoxicity against human U87 cells after 72 hrs by Alamar blue assay; type: functional, cell-based, U-87MG ATCC; conditions: U-87 MG; summary of the method: as §1
NCI-H1299 [11] = test: Cell cycle arrest in human H1299 cells assessed as accumulation at G2/M phase at 5 uM after 24 hrs by propidium iodide staining-based flow cytometry; conditions: NCI-H1299, 24 h
NCI-H1299 [12] = test: Cell cycle arrest in human H1299 cells assessed as accumulation at subG1 phase at 1.25 uM after 24 hrs by propidium iodide staining-based flow cytometry; conditions: NCI-H1299, 24 h
CCRF-CEM [13] = test: Ratio of IC50 for Taxol-resistant human CCRF-CEM cells to IC50 for human CCRF-CEM cells
CCRF-CEM [14] = test: Cytotoxicity against human CCRF-CEM cells after 72 hrs by XTT assay; type: functional, cell-based; summary of the method: as §3
[15] = Cytotoxicity against human OECM1 cells after 72 hrs by Alamar blue assay; type: functional, cell-based; conditions: OECM1, 72 h; summary of the method: as §1
NCI-H1299 [16] = test: Cell cycle arrest in human H1299 cells assessed as accumulation at S phase at 5 uM after 24 hrs by propidium iodide staining-based flow cytometry; conditions: NCI-H1299, 24 h
SK-OV-3 = test: Antitumor activity against human SKOV3 cells implanted in mouse assessed as significant suppression in tumor size at 20 mg/kg, iv QD for 4 times measured on day 22
NCI-H1299 [17] = test: Cell cycle arrest in human H1299 cells assessed as accumulation at S phase at 2.5 uM after 24 hrs by propidium iodide staining-based flow cytometry; conditions: NCI-H1299, 24 h
NCI-H1299 [18] = test: Cell cycle arrest in human H1299 cells assessed as accumulation at subG1 phase at 2.5 uM after 24 hrs by propidium iodide staining-based flow cytometry; conditions: NCI-H1299, 24 h
MX1 [19] = test: Antitumor activity against human MX1 cells implanted in mouse assessed as complete suppression in tumor size at 30 mg/kg, iv Q2D for 2 times measured on day 8 and 10; type: functional, organism-based; set-up: dose 30 mg/kg
Summary of the method: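 Athymic nu/nu nude mice (outbred Swiss background, male, ≥8 weeks, about 22 g) bearing human tumor xenografts; MX-1 dosed iv Q2D×2 (day 8 and 10), SK-OV-3 dosed iv QD×4 from day 22. Tail-vein injection in DMSO/Tween 80/saline vehicle at the maximal tolerable dose. Tumor volume measured by caliper (length×width×height or width); body weight followed; n = 4.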

NCI-H1299 [20] = test: Cell cycle arrest in human H1299 cells assessed as accumulation at S phase at 1.25 uM after 24 hrs by propidium iodide staining-based flow cytometry; conditions: NCI-H1299, 24 h
CCRF-CEM [21] = test: Cytotoxicity against Taxol-resistant human CCRF-CEM cells after 72 hrs by XTT assay; type: functional, cell-based; summary of the method: as §3
Nucleic Acid = test: Induction of Escherichia coli pEGFP-N1 DNA cross-linking at 1 to 20 uM after 2 hrs by alkaline agarose gel shift assay; type: nucleic-acid assay
Summary of the method: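 pEGFP-N1 plasmid DNA (1.5 µg) incubated with compound (1–20 µM) in binding buffer (3 mM NaCl/1 mM sodium phosphate pH 7.4, 1 mM EDTA) for 2 h at 37 °C. Plasmid then linearized with BamHI, ethanol-precipitated, and resolved on alkaline agarose gel into single-stranded and cross-linked bands. Melphalan (1, 5, 10 µM) as positive control.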

HCT-116 = test: Cytotoxicity against human HCT116 cells after 72 hrs by SRB assay; type: functional, cell-based; conditions: HCT-116, 72 h; summary of the method: as §2

Activity (Nucleic Acid): Active
SMILES: Cc1c(CO)c(CO)c2n1Cc1ccccc1C2
IC50 (PC-3): 6070 nM | cell population % at 5 µM (NCI-H1299 [1]): 26.5% | cell population % at 2.5 µM (NCI-H1299 [2]): 7.7% | cell population % at 2.5 µM (NCI-H1299 [3]): 47.3% | IC50 (MX1 [4]): 660 nM | IC50 [5]: 2480 nM | cell population % at 1.25 µM (NCI-H1299 [6]): 40.1% | cell population % at 5 µM (NCI-H1299 [7]): 0.5% | cell population % at 1.25 µM (NCI-H1299 [8]): 5.6% | IC50 (CCRF-CEM [9]): 90 nM | IC50 [10]: 27900 nM | cell population % at 5 µM (NCI-H1299 [11]): 48.4% | cell population % at 1.25 µM (NCI-H1299 [12]): 21.6% | Ratio IC50 (CCRF-CEM [13]): 1.22 | IC50 (CCRF-CEM [14]): 80 nM | IC50 [15]: 6100 nM | cell population % at 5 µM (NCI-H1299 [16]): 24.7% | Activity (SK-OV-3): Active | cell population % at 2.5 µM (NCI-H1299 [17]): 18.3% | cell population % at 2.5 µM (NCI-H1299 [18]): 26.6% | Activity (MX1 [19]): Active | cell population % at 1.25 µM (NCI-H1299 [20]): 32.7% | IC50 (CCRF-CEM [21]): 100 nM | IC50 (HCT-116): 290 nM

— ChEMBL document CHEMBL1641600, “Novel bifunctional alkylating agents, 5,10-dihydropyrrolo[1,2-b]isoquinoline derivatives, synthesis and biological activity” (Bioorg Med Chem, 2011)
